Assay results reported in paper PMC10076185 (Experimental eye research, 2023).

How the values were obtained:
Experiment in all cases: SPR, protein immobilised by amine coupling, OneStep injection
Format in all cases: binding
Apo-AII = Apo-AII (Homo sapiens, UniProt P02652)
Procedure, shortened: (§1)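 Recombinant human proteins from commercial sources were amine-coupled to a carboxyl sensor chip beside an unmodified reference surface. Test compound in 100% DMSO was diluted to 1–100 µM in running buffer (10 mM PBS, 0.1% polyvinylpyrrolidone, 5% DMSO, pH 7.4) and given as a Taylor-dispersion gradient, three injections each, at 25 °C and 10 Hz. Sensorgrams were zeroed and double-referenced against buffer blanks, and equilibrium constants were fitted.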

Human IRBP = Human IRBP (Homo sapiens, UniProt P10745)
Apo-AI = Apo-AI (Homo sapiens, UniProt P02647)
Apo-D = Apo-D (Homo sapiens, UniProt P05090)
Procedure, shortened: as §1

Apo-M = Apo-M (Homo sapiens, UniProt O95445)
Procedure, shortened: as §1

Apo-E = Apo-E (Homo sapiens, UniProt P02649)
Procedure, shortened: as §1

GSTP1 = GSTP1 (Homo sapiens, UniProt P09211)
Procedure, shortened: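 Human GSTP1 was expressed in E. coli and purified in-house, then amine-coupled to a carboxyl chip with an unmodified reference surface. Test compound in 100% DMSO was diluted to 1–100 µM in running buffer (10 mM PBS, 0.1% polyvinylpyrrolidone, 5% DMSO, pH 7.4) and injected as a Taylor-dispersion gradient, three times per concentration, at 25 °C. Sensorgrams were double-referenced with buffer blanks, and equilibrium binding constants were fitted.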

Sequence of Apo-AII (P02652 24-100): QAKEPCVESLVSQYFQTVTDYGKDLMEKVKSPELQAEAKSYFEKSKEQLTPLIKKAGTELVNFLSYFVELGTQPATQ
Sequence of Apo-D (P05090 21-189): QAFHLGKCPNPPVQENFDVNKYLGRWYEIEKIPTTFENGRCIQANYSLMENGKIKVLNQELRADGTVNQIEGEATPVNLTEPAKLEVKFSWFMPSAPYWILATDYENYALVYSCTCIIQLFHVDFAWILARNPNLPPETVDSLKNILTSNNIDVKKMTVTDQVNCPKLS
Sequence of GSTP1 (P09211 2-210): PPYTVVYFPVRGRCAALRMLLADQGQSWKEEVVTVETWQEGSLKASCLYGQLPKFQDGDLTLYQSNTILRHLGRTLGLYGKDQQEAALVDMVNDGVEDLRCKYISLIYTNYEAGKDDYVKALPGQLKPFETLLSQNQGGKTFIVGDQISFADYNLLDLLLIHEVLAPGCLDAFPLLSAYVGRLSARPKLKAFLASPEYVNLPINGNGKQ
Sequence of Apo-E (P02649 19-317): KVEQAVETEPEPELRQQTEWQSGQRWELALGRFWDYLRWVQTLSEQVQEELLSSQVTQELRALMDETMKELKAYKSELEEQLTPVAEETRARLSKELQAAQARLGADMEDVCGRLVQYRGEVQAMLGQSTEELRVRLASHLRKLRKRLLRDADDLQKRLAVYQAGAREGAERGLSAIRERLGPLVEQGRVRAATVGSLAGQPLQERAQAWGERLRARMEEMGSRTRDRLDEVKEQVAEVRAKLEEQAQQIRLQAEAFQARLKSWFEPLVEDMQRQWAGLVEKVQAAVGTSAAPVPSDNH
Sequence of Apo-M (O95445 whole entry): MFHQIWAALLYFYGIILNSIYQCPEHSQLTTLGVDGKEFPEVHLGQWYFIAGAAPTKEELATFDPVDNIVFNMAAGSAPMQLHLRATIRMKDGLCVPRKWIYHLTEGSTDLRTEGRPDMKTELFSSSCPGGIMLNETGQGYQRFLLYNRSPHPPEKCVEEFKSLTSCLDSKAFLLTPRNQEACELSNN
Sequence of Apo-AI (P02647 25-267): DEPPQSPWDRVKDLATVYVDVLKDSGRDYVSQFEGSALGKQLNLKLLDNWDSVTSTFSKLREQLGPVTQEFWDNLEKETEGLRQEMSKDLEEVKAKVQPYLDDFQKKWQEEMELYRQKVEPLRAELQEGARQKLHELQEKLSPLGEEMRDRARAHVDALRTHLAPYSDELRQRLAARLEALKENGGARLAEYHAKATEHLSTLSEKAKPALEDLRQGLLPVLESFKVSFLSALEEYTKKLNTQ
Sequence of Human IRBP (P10745 18-1247): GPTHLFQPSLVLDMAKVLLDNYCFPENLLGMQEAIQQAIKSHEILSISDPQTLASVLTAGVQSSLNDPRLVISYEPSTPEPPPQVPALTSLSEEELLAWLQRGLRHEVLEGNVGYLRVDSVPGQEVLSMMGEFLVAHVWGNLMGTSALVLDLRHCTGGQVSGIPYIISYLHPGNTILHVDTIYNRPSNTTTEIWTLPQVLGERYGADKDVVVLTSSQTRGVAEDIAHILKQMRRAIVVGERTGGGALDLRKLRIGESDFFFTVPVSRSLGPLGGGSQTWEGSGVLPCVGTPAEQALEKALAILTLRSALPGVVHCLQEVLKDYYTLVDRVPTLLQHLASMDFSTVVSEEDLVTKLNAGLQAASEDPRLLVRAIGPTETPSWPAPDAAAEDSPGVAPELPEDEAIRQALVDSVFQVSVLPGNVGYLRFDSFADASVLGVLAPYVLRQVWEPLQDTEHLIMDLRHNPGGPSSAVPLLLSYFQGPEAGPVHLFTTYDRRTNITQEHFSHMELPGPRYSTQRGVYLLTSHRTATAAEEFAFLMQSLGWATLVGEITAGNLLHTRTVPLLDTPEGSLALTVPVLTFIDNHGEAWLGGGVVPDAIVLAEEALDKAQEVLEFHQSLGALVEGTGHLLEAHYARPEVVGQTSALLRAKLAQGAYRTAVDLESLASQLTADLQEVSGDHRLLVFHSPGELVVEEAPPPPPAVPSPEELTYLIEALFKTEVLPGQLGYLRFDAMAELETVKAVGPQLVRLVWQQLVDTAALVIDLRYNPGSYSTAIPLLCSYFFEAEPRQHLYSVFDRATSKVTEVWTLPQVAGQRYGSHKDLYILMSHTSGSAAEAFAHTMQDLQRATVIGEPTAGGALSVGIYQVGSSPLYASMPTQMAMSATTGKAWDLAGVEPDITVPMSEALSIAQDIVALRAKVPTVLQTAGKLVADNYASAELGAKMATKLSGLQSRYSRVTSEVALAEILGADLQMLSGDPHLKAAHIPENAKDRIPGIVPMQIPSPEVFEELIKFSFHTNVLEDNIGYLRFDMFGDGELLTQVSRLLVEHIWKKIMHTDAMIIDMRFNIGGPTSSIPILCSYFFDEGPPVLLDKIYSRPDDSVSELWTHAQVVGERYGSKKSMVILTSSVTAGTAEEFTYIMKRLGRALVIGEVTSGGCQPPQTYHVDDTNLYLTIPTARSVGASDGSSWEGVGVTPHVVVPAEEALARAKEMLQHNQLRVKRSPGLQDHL

| Structure (SMILES) | Kd (Apo-AII) [nM] | Kd (Human IRBP) [nM] | Kd (Apo-AI) [nM] | Kd (Apo-D) [nM] | Kd (Apo-M) [nM] | Kd (Apo-E) [nM] | Kd (GSTP1) [nM] |
| --- | --- | --- | --- | --- | --- | --- | --- |
| CC1=C[C@H](O)CC(C)(C)[C@H]1/C=C/C(C)=C/C=C/C(C)=C/C=C/C=C(C)/C=C/C=C(C)/C=C/C1=C(C)C[C@@H](O)CC1(C)C [Lutein] | 6100 ± 300 | 1060 ± 200 | 12100 | 84000 ± 1000 | 35000 ± 1000 | 21000 ± 1000 |  |
| CC1=C(/C=C/C(C)=C/C=C/C(C)=C/C=C/C=C(C)/C=C/C=C(C)/C=C/C2=C(C)CCCC2(C)C)C(C)(C)CCC1 [β-Carotene] |  | 920 ± 100 | 330 ± 30 | 10 | 50 | 400 ± 60 |  |
| CC1=C(/C=C/C(C)=C/C=C/C(C)=C/C=C/C=C(C)/C=C/C=C(C)/C=C/C2=C(C)C[C@@H](O)CC2(C)C)C(C)(C)C[C@H](O)C1 [Zeaxanthin] | 1840 ± 90 | 1640 ± 500 | 5620 | 68200 | 81000 ± 9000 | 9250 | 53 ± 10 |
| CC1=C(/C=C/C(C)=C/C=C/C(C)=C/C=C/C=C(C)/C=C/C=C(C)/C=C/C2=C(C)C[C@H](O)CC2(C)C)C(C)(C)C[C@H](O)C1 [meso-Zeaxanthin] | 1600 ± 700 | 1850 ± 300 | 7900 ± 200 | 45600 | 35400 ± 800 | 6220 | 55 ± 30 |
| CC1=C(/C=C/C(C)=C/C=C/C(C)=C/C=C/C=C(C)/C=C/C=C(C)/C=C/C2=C(C)C(=O)[C@@H](O)CC2(C)C)C(C)(C)C[C@H](O)C1=O [Astaxanthin] |  | 1640 ± 60 |  |  |  |  | 150 ± 20 |
